Converted amounts (≈) assume the structure as drawn. The source made the active and inactive calls. The calls are words filed in the database; no cut-off is given here.
Experiments:
[1] = tested on: Trichophyton mentagrophytes; assay: Fungistatic activity against Trichophyton mentagrophytes clinical isolate after 48 hrs by broth dilution method; type: functional
In short: (§1)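 Broth dilution in chemically defined medium, with serial dilutions spanning 0.32 to 0.005 µmol/ml. Dermatophyte plates were read after 48 h at 30 °C.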

[2] = tested on: Trichophyton mentagrophytes; assay: Fungicidal activity against Trichophyton mentagrophytes clinical isolate after 48 hrs by broth dilution method; type: functional; in short: as §1
Cavia porcellus [3] = assay: Toxicity in guinea pig skin assessed as erythema administered topically bid measured on day 6; type: organism-based; conditions: in vivo, topical_or_ocular
In short: (§2)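 Intact or abraded skin of uninfected guinea pigs was treated topically with 1.0% w/v compound. The vehicle was either a solution of propylene glycol (20%), 70% sorbitol (3%) and ethanol (78%) or a petrolatum ointment. Skin was scored for erythema and scaling up to day 6, against vehicle-treated controls.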

Cavia porcellus [4] = assay: Toxicity in guinea pig skin assessed as scaling administered topically bid measured on day 6; type: organism-based; conditions: in vivo, topical_or_ocular; in short: as §2
[5] = tested on: Trichophyton mentagrophytes; assay: Antifungal activity against Trichophyton mentagrophytes infected in guinea pig assessed as cure rate of dermal infection at nonirritating dose administered topically bid started on day 3 post infection continued for 8 days measured every other day through day 14 relative to vehicle-treated control; type: functional, organism-based
In short: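 Guinea pig T. mentagrophytes skin infection model, treated topically. Compounds were given at non-irritating concentrations, either as a w/v solution in propylene glycol (20%), 70% sorbitol (3%) and ethanol (78%) or in a petrolatum ointment. Treated animals were compared with infected, vehicle-only controls.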

Cavia porcellus [6] = assay: Toxicity in guinea pig assessed as skin irritation administered topically bid measured on day 6; type: organism-based; conditions: in vivo, topical_or_ocular; in short: as §2
[7] = Trichophyton mentagrophytes, 48 h, read-out: MIC

Structure (SMILES) | MIC [1] | MIC [1, 7] | MLC [2] | Activity (Cavia porcellus [3]) | Activity (Cavia porcellus [4]) | Activity [5] | Activity (Cavia porcellus [6])
CCCCCCCCNc1cc(C)nc2ccnn12.Cl | 20 µM | – | 160 µM | Toxic | Toxic | – | –
CCCCCCCCCCNc1cc(Cl)nc2ccnn12 | – | > 320 µM | >320 µM | – | – | – | –
CCCCCCCCNc1cc(C)nc2c(C(=O)OCC)cnn12 | – | 320 µM (≈ 106 µg/mL) | >320 µM | – | – | – | –
CCCCCCCCNc1c(C)c(Cl)nc2ccnn12 | – | > 320 µM | >320 µM | – | – | – | –
Cc1cc(N2CCCCC2)n2nccc2n1 | – | > 320 µM | >320 µM | – | – | – | –
CCN(CC)c1cc(C)nc2ccnn12 | – | > 320 µM | >320 µM | – | – | – | –
Cc1cc(NCC(=O)O)n2nccc2n1 | – | > 320 µM | >320 µM | – | – | – | –
CCCCCCCCNc1cc(C(=O)OCC)nc2ccnn12 | – | 320 µM (≈ 102 µg/mL) | >320 µM | – | – | – | –
CCCCCCCCNc1cc(C)nc2ccnn12 [listing 1 of 2 here] | – | – | – | – | – | inactive | –
Cc1cc(NCCCN2CCOCC2)n2nccc2n1.Cl | – | > 320 µM | 320 µM | – | – | – | –

Further lines, with some results ahead:

MIC [1] | MIC [1, 7] | Structure (SMILES) | MLC [2] | Activity (Cavia porcellus [3]) | Activity (Cavia porcellus [4]) | Activity [5] | Activity (Cavia porcellus [6])
– | 40 µM (≈ 11.5 µg/mL) | CCCCCCCCCCNc1cc(C)nc2ccnn12 | >320 µM | – | – | – | –
– | 5 µM (≈ 1.99 µg/mL) | CCCCCCCC/C=C/CCCCCCCCNc1cc(C)nc2ccnn12 | 10 µM (≈ 3.99 µg/mL) | Toxic | Toxic | inactive | –
– | 40 µM (≈ 9.85 µg/mL) | CCCCCCCNc1cc(C)nc2ccnn12 | 320 µM (≈ 78.8 µg/mL) | – | – | – | –
– | 40 µM (≈ 9.29 µg/mL) | CCCCCCNc1cc(C)nc2ccnn12 | 320 µM (≈ 74.3 µg/mL) | – | – | – | –
– | 10 µM | CCCCCCCCNc1ccnc2ccnn12.Cl | 80 µM | Toxic | Toxic | inactive | –
– | 10 µM (≈ 2.74 µg/mL) | CCCCCCCCNc1c(C)c(C)nc2ccnn12 | >320 µM | – | – | – | –
– | 40 µM (≈ 12.3 µg/mL) | Cc1cc(NCc2ccc(Cl)cc2Cl)n2nccc2n1 | >320 µM | – | – | – | –
– | 80 µM (≈ 21.5 µg/mL) | CCCNc1cc(C)nc2c(Br)cnn12 | 320 µM (≈ 86.1 µg/mL) | – | – | – | –
– | 10 µM (≈ 4.78 µg/mL) | CCCCCCCC/C=C/CCCCCCCCNc1cc(C)nc2c(Br)cnn12 | 20 µM (≈ 9.55 µg/mL) | – | – | Active | –
– | 20 µM (≈ 5.62 µg/mL) | CCCCCCCCNc1cc(Cl)nc2ccnn12 | 320 µM (≈ 89.9 µg/mL) | – | – | – | –
– | 20 µM (≈ 5.55 µg/mL) | CCCCCCCCSc1cc(C)nc2ccnn12 | 160 µM (≈ 44.4 µg/mL) | – | – | – | Toxic
– | 20 µM (≈ 5.77 µg/mL) | CCCCCCCCNc1cc(C(C)C)nc2ccnn12 | >320 µM | – | – | – | –
– | 20 µM (≈ 5.21 µg/mL) | CCCCCCCCNc1cc(C)nc2ccnn12 [listing 2 of 2 here] | 160 µM (≈ 41.7 µg/mL) | Toxic | Toxic | – | –
